The nature of data set [1]: Retention time of the compound. The format is physicochemical.
The target in data set [2] is T1, Fatty-acid amide hydrolase 1 (Rattus norvegicus, UniProt P97612).
T1 sequence (P97612 whole entry): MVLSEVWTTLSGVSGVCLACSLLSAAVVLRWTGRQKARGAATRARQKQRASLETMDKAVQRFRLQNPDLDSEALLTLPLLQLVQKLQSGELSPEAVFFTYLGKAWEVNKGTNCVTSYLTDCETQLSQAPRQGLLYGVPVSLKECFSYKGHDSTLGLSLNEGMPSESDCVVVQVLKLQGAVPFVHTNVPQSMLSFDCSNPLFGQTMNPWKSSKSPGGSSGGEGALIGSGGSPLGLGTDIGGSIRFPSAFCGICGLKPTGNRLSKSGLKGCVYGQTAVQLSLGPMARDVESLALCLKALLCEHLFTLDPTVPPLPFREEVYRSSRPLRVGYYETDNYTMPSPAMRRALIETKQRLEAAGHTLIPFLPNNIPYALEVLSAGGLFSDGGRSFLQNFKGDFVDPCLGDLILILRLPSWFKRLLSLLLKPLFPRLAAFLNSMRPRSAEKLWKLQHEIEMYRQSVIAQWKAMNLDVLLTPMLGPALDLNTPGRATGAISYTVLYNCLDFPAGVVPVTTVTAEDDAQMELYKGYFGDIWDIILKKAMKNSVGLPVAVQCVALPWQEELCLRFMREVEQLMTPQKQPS
Kind of data set: Inhibition of recombinant rat FAAH preincubated for 3 hrs. An outline of the steps: (§1)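 Recombinant FAAH (rFAAH) was preincubated with the inhibitor for 3 h before activity was measured. Results are reported as an apparent Ki in nM.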

Data set [3] concerns the target T1, Fatty-acid amide hydrolase 1. Nature of the data set: Irreversible inhibition of recombinant rat FAAH preincubated for 3 hrs. The gist of the method: as §1

In data set [1], `O=C(N1CCCCC1)n1cccn1` came in with a Retention_time of 3.484 min. In addition, in data set [2], the Ki was 750 nM.

In turn, `Cc1cnn(C(=O)N2CCCCC2)c1` gave a Retention_time in data set [1] of 3.933 min. Also, the Ki in data set [2] is above 1000 nM.

As to `N#Cc1cnn(C(=O)N2CCCCC2)c1`, in data set [1], the Retention_time amounted to 3.824 min. The Ki in data set [2] came to 80 nM.

Turning to `CC(C)(C)OC(=O)N1CCN(C(=O)n2cccn2)CC1`, in data set [1], the Retention_time is given as 3.92 min. Moreover, the Ki in data set [2] was 340 nM.

`Cc1cnn(C(=O)N2CCN(C(=O)OC(C)(C)C)CC2)c1` returned a Retention_time in data set [1] of 3.784 min. Further, the Ki in data set [2] is 850 nM.

The compound `CC(C)(C)OC(=O)N1CCN(C(=O)n2cc(C#N)cn2)CC1` registered a Retention_time in data set [1] of 3.946 min. In data set [2], the Ki worked out at 55 nM.

In data set [1], `O=C(N1CCN(Cc2ccccc2)CC1)n1cccn1` yielded a Retention_time of 3.894 min. Besides, in data set [2], the Ki is 180 nM.

In data set [1], `Cc1cnn(C(=O)N2CCN(Cc3ccccc3)CC2)c1` returned a Retention_time of 4.201 min. For the same compound, the Ki in data set [2] was 250 nM.

In data set [1], `N#Cc1cnn(C(=O)N2CCN(Cc3ccccc3)CC2)c1` gave a Retention_time of 3.899 min. Moreover, the Ki in data set [2] stood at 75 nM.

In the case of `O=C(N1CCN(Cc2ccc3ccccc3c2)CC1)n1cccn1`, the Retention_time in data set [1] worked out at 3.791 min. For the same compound, the Ki in data set [3] stood at 9.8 nM.

In turn, `Cc1cnn(C(=O)N2CCN(Cc3ccc4ccccc4c3)CC2)c1` displayed a Retention_time in data set [1] of 3.896 min. In data set [3], the Ki is 130 nM.

As to `N#Cc1cnn(C(=O)N2CCN(Cc3ccc4ccccc4c3)CC2)c1`, the Retention_time in data set [1] is recorded as 3.915 min. Moreover, the Ki in data set [3] was found to be 0.16 nM.

In data set [1], `O=C(N1CCN(Cc2ccc3ccccc3c2)CC1)n1cc(Br)cn1` registered a Retention_time of 3.989 min. Further, the Ki in data set [3] was 0.47 nM.

`O=C(N1CCN(Cc2ccc3ccccc3c2)CC1)n1cc(I)cn1` showed a Retention_time in data set [1] of 3.844 min. Further, the Ki in data set [3] worked out at 0.29 nM.

Consider `O=C(N1CCN(Cc2ccc(-c3ccccc3)cc2)CC1)n1cccn1`, for which the Retention_time in data set [1] is given as 3.897 min. The Ki in data set [2] worked out at 12 nM.

In turn, `Cc1cnn(C(=O)N2CCN(Cc3ccc(-c4ccccc4)cc3)CC2)c1` gave a Retention_time in data set [1] of 3.899 min. The Ki in data set [2] came to 170 nM.

For the compound `COC(=O)c1cnn(C(=O)N2CCN(Cc3ccc4ccccc4c3)CC2)c1`, in data set [1], the Retention_time worked out at 3.999 min. For the same compound, the Ki in data set [3] was found to be 0.36 nM.

Compound `O=C(N1CCN(Cc2ccc(OCc3ccccc3)cc2)CC1)n1cccn1` had a Retention_time in data set [1] of 3.929 min. Besides, the Ki in data set [2] was 10 nM.

In the case of `Cc1cnn(C(=O)N2CCN(Cc3ccc(OCc4ccccc4)cc3)CC2)c1`, the Retention_time in data set [1] worked out at 3.899 min. Besides, the Ki in data set [2] was found to be 100 nM.

In turn, `N#Cc1cnn(C(=O)N2CCN(Cc3ccc(OCc4ccccc4)cc3)CC2)c1` returned a Retention_time in data set [1] of 3.787 min. In data set [2], the Ki came out at 0.16 nM.

`O=C(N1CCN(Cc2ccc(Oc3ccccc3)cc2)CC1)n1cccn1`: the Retention_time in data set [1] is on record as 3.893 min. For the same compound, the Ki in data set [3] is 9.2 nM.

In data set [1], `Cc1cnn(C(=O)N2CCN(Cc3ccc(Oc4ccccc4)cc3)CC2)c1` had a Retention_time of 3.987 min. Further, the Ki in data set [3] came out at 210 nM.

In the case of `N#Cc1cnn(C(=O)N2CCN(Cc3ccc(Oc4ccccc4)cc3)CC2)c1`, the Retention_time in data set [1] stood at 3.927 min. The Ki in data set [3] came to 0.1 nM.

The compound `N#Cc1cnn(C(=O)N2CCN(Cc3ccc(-c4ccccc4)cc3)CC2)c1` showed a Retention_time in data set [1] of 3.877 min. The Ki in data set [2] was determined as 0.19 nM.
